From ChEMBL document CHEMBL1123185, “Organic phosphorus compounds. 1. 4-(Benzothiazol-2-yl)benzylphosphonate as potent calcium antagonistic vasodilator” (J Med Chem, 1986) come the findings set out here.

As a reminder, the Kb is the affinity of an antagonist, worked out from how it opposes an agonist.

For test [1], the species on record is Cavia porcellus. The test can be described thus: Maximum increase in coronary flow in isolated guinea pig heart at a dose of 10 ug. Type of test: functional. The essentials: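 Langendorff-perfused isolated guinea pig heart with oxygenated (95% O2/5% CO2) Krebs-Henseleit fluid at 34 ± 1 °C and 60 cm H2O perfusion pressure. Compound dissolved in propylene glycol at 100 µg/mL and infused at 0.1 mL/min. Coronary flow recorded by electromagnetic flow meter before and after infusion, expressed as percent gain. Mean ± SE of five experiments.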

Test [2] is filed under the species Cavia porcellus. The test can be described thus: Effect on maximum increase in coronary flow in isolated guinea pig heart at a dose of 10 (ug/heart); Inactive. In kind it is functional.
Test [3] deals with Canis familiaris. The test can be described thus: Compound was tested for max increase in blood flow through cicumflex branch of left coronary artery, 120 min after administration. Type of test: functional, Canis lupus familiaris. The essentials: (§1)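 Anesthetized dogs (12-22 kg; pentobarbital sodium 35 mg/kg ip, supportive respiration) underwent left thoracotomy at the fourth intercostal space. Flow in the left coronary artery branch was recorded with an electromagnetic flow meter and expressed as percent increase. Compound in 0.5% CMC (10 mg/mL) was given intraduodenally at 10 mg/kg. Values are mean ± SE, six experiments.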

The test system of test [4] is Canis familiaris. The test can be described thus: Change in the heart rate and hypotensive action was measured in dogs at 10 mg/kg dose, 60 min after id administration. Conditions: route intraduodenal. In kind it is functional, Canis lupus familiaris. The method in brief: (§2)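 Dogs of 12-22 kg were anesthetized with pentobarbital sodium (35 mg/kg ip), given supportive respiration, and opened by left thoracotomy at the fourth intercostal space. Compound was suspended in 0.5% CMC (10 mg/mL) and given intraduodenally via cannula at 10 mg/kg. Blood pressure was taken by carotid cannula and pressure transducer, and heart rate from the ECG. Values are mean ± SE, six experiments.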

Test [5] concerns Canis familiaris. Briefly: Change in the heart rate and hypotensive action was measured in dogs at 10 mg/kg dose, 30 min after id administration. In kind it is functional, Canis lupus familiaris. Conditions: route intraduodenal. The method in brief:
as §2

The test system of test [6] is Canis familiaris. Briefly: Compound was tested for max increase in blood flow through cicumflex branch of left coronary artery, 30 min after administration. In kind it is functional, Canis lupus familiaris. The essentials:
as §1

The subject of test [7] is Canis familiaris. The test can be described thus: Compound was tested for max increase in blood flow through cicumflex branch of left coronary artery, 60 min after administration. Type of test: functional, Canis lupus familiaris. The method in brief:
as §1

Test [8] has as its system Canis familiaris. Briefly: Change in the mean blood pressure and hypotensive action was measured in dogs at 10 mg/kg dose, 30 min after id administration. Conditions: route intraduodenal. In kind it is functional, Canis lupus familiaris. The essentials:
as §2

Test [9] relates to Canis familiaris. The test can be described thus: Change in the mean blood pressure and hypotensive action was measured in dogs at 10 mg/kg dose, 120 min after id administration. Type of test: functional, Canis lupus familiaris. Conditions: route intraduodenal. The method in brief:
as §2

Test [10] relates to Canis familiaris. The test can be described thus: Change in the mean blood pressure and hypotensive action was measured in dogs at 10 mg/kg dose, 5 min after id administration. In kind it is functional, Canis lupus familiaris. Conditions: route intraduodenal. The essentials:
as §2

The species entered for test [11] is Cavia porcellus. The test can be described thus: pA2 was measured as Calcium antagonistic activity.
The subject of test [12] is Canis familiaris. Briefly: Compound was tested for max increase in blood flow through cicumflex branch of left coronary artery, 5 min after administration. Type of test: functional, Canis lupus familiaris. The essentials:
as §1

In test [13] the test system is Canis familiaris. The test can be described thus: Change in the heart rate and hypotensive action was measured in dogs at 10 mg/kg dose, 5 min after id administration. Type of test: functional, Canis lupus familiaris. Conditions: route intraduodenal. The essentials:
as §2

Test [14] has as its system Canis familiaris. The test can be described thus: Change in the heart rate and hypotensive action was measured in dogs at 10 mg/kg dose, 120 min after id administration. In kind it is functional, Canis lupus familiaris. Conditions: route intraduodenal. The method in brief:
as §2

The subject of test [15] is Canis familiaris. The test can be described thus: Change in the mean blood pressure and hypotensive action was measured in dogs at 10 mg/kg dose, 60 min after id administration. Conditions: route intraduodenal. Type of test: functional, Canis lupus familiaris. The method in brief:
as §2

Test [16] concerns Canis familiaris. The test can be described thus: Compound was tested for max increase in blood flow through circumflex branch of left coronary artery, 5 min after administration. In kind it is functional, Canis lupus familiaris. The essentials:
as §1

The source made the active and inactive calls. The rule behind the calls is not given here.

In the test listed under Cavia porcellus [1], `CCOP(=O)(Cc1ccc(-c2nc3ccc(OC(C)=O)cc3s2)cc1)OCC` displayed an Increase of 56.7%.
For the molecule `CCOC(=O)Cc1ccc(-c2nc3ccccc3s2)cc1`, the Increase result in the test listed under Cavia porcellus [2] was “inactive”.
`COc1ccc([C@@H]2Sc3ccccc3N(CCN(C)C)C(=O)[C@@H]2OC(C)=O)cc1.Cl` [DILTIAZEM HYDROCHLORIDE]: the Increase worked out at 74.6% in the test on Canis familiaris [3]; 85.5% in the test on Canis familiaris [6]; 89.4% with Canis familiaris [7]; 63.9% in the test filed under Cavia porcellus [1]; 6.5% with Canis familiaris [12]. Besides, the Change in the test with Canis familiaris [4] is listed as -29.2 beats min-1; in the test with Canis familiaris [5], -19.7 beats min-1; in the test with Canis familiaris [8] it was -10.7 mmHg; in the test with Canis familiaris [9], -14.5 mmHg; in the test with Canis familiaris [10] it was -2.7 mmHg; in the test with Canis familiaris [13], 3.2 beats min-1. Besides, the Change is on record as -27.2 beats min-1 in the test on Canis familiaris [14] and -13.8 mmHg with Canis familiaris [15]. The Kb in the test filed under Cavia porcellus [11] is 0.417 µM.
`COc1ccc(Cc2nccc3cc(OC)c(OC)cc23)cc1OC.Cl` [PAPAVERINE HYDROCHLORIDE] had an Increase in the test listed under Cavia porcellus [1] of 55.8%.
In the test filed under Cavia porcellus [1], `CCOP(=O)(Cc1ccc(-c2nc3ccc(NC(C)=O)cc3s2)cc1)OCC` had an Increase of 48.7%.
Molecule `CCOP(=O)(Cc1ccc(-c2nc3cccc(O)c3s2)cc1)OCC` displayed an Increase in the test listed under Cavia porcellus [1] of 20.6%.
As to `CCOP(=O)(Cc1ccc(-c2nc3ccccc3s2)cc1)OCC` [FOSTEDIL], the Increase in the test on Canis familiaris [3] amounted to 91.8%; with Canis familiaris [6] it was 65.2%; with Canis familiaris [7] it was 87.5%; in the test filed under Cavia porcellus [1] it was 79.9%; in the test with Canis familiaris [16] it was 28.2%. The Change is given as -20.8 beats min-1 with Canis familiaris [4]; -18.3 beats min-1 with Canis familiaris [5]; -9.7 mmHg in the test on Canis familiaris [8]; -13.3 mmHg in the test with Canis familiaris [9]; -13.4 mmHg with Canis familiaris [10]; -6.9 beats min-1 in the test on Canis familiaris [13]. The Change in the test with Canis familiaris [14] was -18.7 beats min-1; in the test on Canis familiaris [15] it was -12 mmHg. Further, the antagonist dissociation constant (Kb) in the test filed under Cavia porcellus [11] was 0.12 µM.
Molecule `CCOP(=O)(Cc1ccc(-c2nc3cc(OC(C)=O)ccc3s2)cc1)OCC` showed an Increase in the test filed under Cavia porcellus [1] of 23.2%.
Same read-out and setting: as for `CCCCOP(=O)(Cc1ccc(-c2nc3ccccc3s2)cc1)OCCCC`, the figure is 37.3%.
On the same count and under the same terms, as for `COP(=O)(Cc1ccc(-c2nc3ccccc3s2)cc1)OC`, the figure is 34.8%; as for `CCOP(=O)(Cc1ccc(-c2nc3ccc(Cl)cc3s2)cc1)OCC`, 54.6%; as for `CCCOP(=O)(Cc1ccc(-c2nc3ccccc3s2)cc1)OCCC`, 62.4%.
As to `Cc1ccc(-c2nc3ccccc3s2)cc1`, the Increase result in the test listed under Cavia porcellus [2] was “inactive”.
As for `CCOP(=O)(Cc1ccc(-c2nc3cc(O)ccc3s2)cc1)OCC`, the Increase in the test filed under Cavia porcellus [1] was 49%.
Turning to `CCOP(=O)(Cc1ccc(-c2nc3ccc([N+](=O)[O-])cc3s2)cc1)OCC`, in the test filed under Cavia porcellus [2], the Increase entry is “inactive”.
On to `CCOP(=O)(Cc1ccc(-c2nc3cccc(OC(C)=O)c3s2)cc1)OCC`, for which the Increase in the test filed under Cavia porcellus [1] is on record as 71.7%.
Take `CCOP(=O)(Cc1ccc(-c2nc3ccc(OC)cc3s2)cc1)OCC`: the Increase in the test listed under Cavia porcellus [1] came out at 20.1%.
Molecule `CCOP(=O)(Cc1ccc(-c2nc3ccc(O)cc3s2)cc1)OCC` displayed an Increase in the test filed under Cavia porcellus [1] of 63.3%.
Turning to `CCOP(=O)(Cc1ccc(-c2nc3ccc(C)cc3s2)cc1)OCC`, the Increase in the test listed under Cavia porcellus [1] is 31.3%.
Same read-out and setting: for `CCOP(=O)(Cc1ccc(-c2nc3ccc(N)cc3s2)cc1)OCC.Cl` the value was 50%.
As to `O=P(O)(O)Cc1ccc(-c2nc3ccccc3s2)cc1`, the Increase result in the test listed under Cavia porcellus [2] is “inactive”.
For the molecule `CC(C)OP(=O)(Cc1ccc(-c2nc3ccccc3s2)cc1)OC(C)C`, in the test filed under Cavia porcellus [1], the Increase was 75.6%.
